The record followed here is ChEMBL document CHEMBL1153156, “Pyrrole derivatives as potent inhibitors of lymphocyte-specific kinase: Structure, synthesis, and SAR” (Bioorg Med Chem Lett, 2010).

Assay [1] in a line: Immunosuppressive activity in C57BL6/J mouse T cells cocultured with mitomycin C-treated BALB/c spleen cells assessed as inhibition of [3H]thymidine incorporation after 72 hrs by mixed lymphocyte reaction assay. It counts as functional. Put shortly: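 Nylon-wool-purified splenic and lymph node T cells from C57BL/6 mice (3 × 10⁵/well) cocultured with mitomycin-C-treated BALB/c spleen cells (2 × 10⁵/well), 37 °C, 5% CO₂, 72 h. Compounds added at culture start. ³H-thymidine pulse for last 4 h, incorporation counted. IC₅₀ from nine-point half-log concentration–response curves; mean of at least two independent experiments.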
On the technique in general: Incorporation of labelled thymidine or its analogues reports DNA synthesis.

The target in assay [2] is Tyrosine-protein kinase Lck (Homo sapiens) (UniProt P06239). Put plainly: Inhibition of human recombinant Lck expressed in insect cells by Packard topcount method. An outline of the steps:
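Lck (5 ng/well) incubated with compound in 50 mM Hepes, 50 mM KCl, 25 mM MgCl₂, 5 mM MnCl₂, Na₃VO₄, 0.01% CHAPS, 1 mM DTT. Poly(Glu-Tyr) 4:1 substrate, ATP and ³³P-ATP added; 25 °C, 60 min. Stopped with 100 mM phosphoric acid, filtered onto membrane, scintillation counted. IC₅₀ from eight-point half-log curves; mean of at least two independent experiments.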

A short description of assay [3]: Inhibition of CAMK2.
In assay [4] the target is Tyrosine-protein kinase ABL1 (Homo sapiens, UniProt P00519). Put plainly: Inhibition of Abl.
The target in assay [5] is Tyrosine-protein kinase CSK (Homo sapiens, UniProt P41240). Briefly: Inhibition of Csk.
Assay [6] deals with Proto-oncogene tyrosine-protein kinase Src (Homo sapiens, UniProt P12931). Put plainly: Inhibition of Src.
The nature of assay [7]: Selectivity ratio of IC50 for Csk to IC50 for human recombinant Lck.
Assay [8] can be described thus: Inhibition of PKA.
The target of assay [9] is Dual specificity mitogen-activated protein kinase kinase 1 (Homo sapiens, UniProt Q02750). Put plainly: Inhibition of MEK1.
A short description of assay [10]: Inhibition of PKC.
Assay [11] addresses T1, Tyrosine-protein kinase ZAP-70 (Homo sapiens, UniProt P43403).
T1 sequence (P43403 whole entry): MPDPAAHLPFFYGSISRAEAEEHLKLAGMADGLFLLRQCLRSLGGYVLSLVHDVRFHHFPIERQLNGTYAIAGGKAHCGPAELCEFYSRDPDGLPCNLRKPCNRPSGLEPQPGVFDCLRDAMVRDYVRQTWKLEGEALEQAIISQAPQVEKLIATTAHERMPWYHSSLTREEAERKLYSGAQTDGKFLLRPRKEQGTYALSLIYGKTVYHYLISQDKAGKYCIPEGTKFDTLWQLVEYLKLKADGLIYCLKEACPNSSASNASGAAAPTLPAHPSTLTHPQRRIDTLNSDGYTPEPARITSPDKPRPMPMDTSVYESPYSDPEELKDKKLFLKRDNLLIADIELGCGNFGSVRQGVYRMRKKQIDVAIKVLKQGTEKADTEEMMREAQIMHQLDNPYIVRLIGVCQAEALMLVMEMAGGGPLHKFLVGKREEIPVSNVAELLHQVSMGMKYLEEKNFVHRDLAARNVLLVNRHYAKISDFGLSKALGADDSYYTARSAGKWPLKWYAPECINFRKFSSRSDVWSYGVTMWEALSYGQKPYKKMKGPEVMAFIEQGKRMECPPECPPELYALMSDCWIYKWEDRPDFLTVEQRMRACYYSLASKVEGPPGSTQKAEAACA
Put plainly: Inhibition of ZAP70.

The target in assay [12] is RAC-alpha serine/threonine-protein kinase (Homo sapiens, UniProt P31749). Briefly: Inhibition of PKB.
The nature of assay [13]: Selectivity ratio of IC50 for Src to IC50 for human recombinant Lck.
The target in assay [14] is Cyclin-dependent kinase 1 (Homo sapiens, UniProt P06493). Briefly: Inhibition of CDK1.
Cyclin-dependent kinase 1, sequence (P06493 whole entry): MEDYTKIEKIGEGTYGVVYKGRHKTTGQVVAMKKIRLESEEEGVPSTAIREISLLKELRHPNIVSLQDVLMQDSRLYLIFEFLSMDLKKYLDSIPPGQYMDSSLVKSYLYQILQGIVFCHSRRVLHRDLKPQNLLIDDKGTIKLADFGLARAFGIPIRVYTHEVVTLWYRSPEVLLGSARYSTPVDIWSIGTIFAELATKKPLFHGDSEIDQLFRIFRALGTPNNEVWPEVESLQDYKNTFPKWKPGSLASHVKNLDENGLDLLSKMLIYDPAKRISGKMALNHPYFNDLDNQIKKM

Tyrosine-protein kinase Lck (Homo sapiens), sequence (P06239 2-509 limits assumed): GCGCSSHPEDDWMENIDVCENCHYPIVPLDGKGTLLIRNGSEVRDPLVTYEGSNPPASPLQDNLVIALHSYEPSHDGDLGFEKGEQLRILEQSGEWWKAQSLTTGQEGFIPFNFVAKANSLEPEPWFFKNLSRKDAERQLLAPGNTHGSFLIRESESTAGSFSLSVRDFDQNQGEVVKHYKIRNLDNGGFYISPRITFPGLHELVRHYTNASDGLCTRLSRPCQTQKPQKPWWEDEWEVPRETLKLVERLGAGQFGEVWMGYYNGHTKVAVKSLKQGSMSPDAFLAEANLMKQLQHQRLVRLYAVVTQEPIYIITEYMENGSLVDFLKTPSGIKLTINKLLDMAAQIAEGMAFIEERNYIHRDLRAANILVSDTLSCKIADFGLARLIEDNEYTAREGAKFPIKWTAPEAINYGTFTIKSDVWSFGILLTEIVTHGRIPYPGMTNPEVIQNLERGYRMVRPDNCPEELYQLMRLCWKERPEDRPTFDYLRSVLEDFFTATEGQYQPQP
Proto-oncogene tyrosine-protein kinase Src, sequence (P12931 2-536 limits assumed): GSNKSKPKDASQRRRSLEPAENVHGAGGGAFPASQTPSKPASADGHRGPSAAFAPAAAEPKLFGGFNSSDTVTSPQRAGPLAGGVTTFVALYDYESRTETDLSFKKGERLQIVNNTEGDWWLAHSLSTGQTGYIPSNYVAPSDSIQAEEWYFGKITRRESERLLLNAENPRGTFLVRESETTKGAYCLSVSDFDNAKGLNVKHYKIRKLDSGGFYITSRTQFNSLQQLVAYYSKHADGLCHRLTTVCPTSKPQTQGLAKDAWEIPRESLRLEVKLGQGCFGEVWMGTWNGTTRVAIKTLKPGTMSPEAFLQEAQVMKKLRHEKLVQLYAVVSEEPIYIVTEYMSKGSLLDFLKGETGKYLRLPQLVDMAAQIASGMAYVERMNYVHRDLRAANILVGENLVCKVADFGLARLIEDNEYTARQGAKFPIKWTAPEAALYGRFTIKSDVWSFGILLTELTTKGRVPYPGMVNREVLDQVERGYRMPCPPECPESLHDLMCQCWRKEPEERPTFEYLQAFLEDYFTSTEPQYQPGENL
Tyrosine-protein kinase ABL1, sequence (P00519 whole entry): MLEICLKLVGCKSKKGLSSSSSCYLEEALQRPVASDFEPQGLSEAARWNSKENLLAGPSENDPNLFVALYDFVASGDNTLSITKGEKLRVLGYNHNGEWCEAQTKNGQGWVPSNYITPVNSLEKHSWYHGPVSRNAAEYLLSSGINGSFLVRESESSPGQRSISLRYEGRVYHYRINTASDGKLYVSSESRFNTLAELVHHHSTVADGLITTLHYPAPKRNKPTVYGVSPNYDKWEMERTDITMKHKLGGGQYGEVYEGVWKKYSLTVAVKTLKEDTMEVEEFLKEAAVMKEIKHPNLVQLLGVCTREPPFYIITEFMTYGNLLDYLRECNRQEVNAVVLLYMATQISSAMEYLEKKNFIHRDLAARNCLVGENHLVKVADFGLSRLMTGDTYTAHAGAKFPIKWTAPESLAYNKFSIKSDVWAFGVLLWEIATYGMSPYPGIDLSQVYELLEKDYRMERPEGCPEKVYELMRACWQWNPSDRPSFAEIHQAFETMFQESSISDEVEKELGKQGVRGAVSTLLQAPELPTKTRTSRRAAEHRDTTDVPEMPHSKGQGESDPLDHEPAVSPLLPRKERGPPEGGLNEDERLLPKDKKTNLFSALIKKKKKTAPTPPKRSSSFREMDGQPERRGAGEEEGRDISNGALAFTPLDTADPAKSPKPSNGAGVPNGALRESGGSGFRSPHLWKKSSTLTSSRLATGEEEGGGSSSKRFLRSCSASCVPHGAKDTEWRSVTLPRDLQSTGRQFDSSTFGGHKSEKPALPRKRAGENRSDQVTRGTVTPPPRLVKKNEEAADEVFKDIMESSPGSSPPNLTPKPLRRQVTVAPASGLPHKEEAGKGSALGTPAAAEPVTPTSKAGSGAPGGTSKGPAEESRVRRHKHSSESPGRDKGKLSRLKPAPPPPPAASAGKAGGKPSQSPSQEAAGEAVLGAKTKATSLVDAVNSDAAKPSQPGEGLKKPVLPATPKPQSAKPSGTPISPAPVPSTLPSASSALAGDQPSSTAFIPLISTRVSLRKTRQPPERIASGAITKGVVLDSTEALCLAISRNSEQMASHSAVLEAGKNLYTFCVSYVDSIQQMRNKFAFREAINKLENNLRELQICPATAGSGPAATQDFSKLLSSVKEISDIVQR
RAC-alpha serine/threonine-protein kinase, sequence (P31749 whole entry): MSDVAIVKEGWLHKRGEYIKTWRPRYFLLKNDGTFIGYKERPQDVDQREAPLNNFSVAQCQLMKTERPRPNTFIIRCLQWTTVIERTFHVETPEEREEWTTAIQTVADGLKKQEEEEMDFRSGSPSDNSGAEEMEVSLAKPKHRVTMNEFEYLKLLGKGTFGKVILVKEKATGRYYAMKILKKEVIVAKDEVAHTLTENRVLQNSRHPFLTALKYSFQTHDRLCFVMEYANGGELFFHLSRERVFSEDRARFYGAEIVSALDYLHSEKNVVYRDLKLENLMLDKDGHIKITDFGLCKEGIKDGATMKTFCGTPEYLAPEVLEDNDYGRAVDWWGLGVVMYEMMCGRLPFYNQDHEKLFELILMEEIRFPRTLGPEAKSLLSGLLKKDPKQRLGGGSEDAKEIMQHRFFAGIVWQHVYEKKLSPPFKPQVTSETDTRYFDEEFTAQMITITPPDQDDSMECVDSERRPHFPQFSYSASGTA
Dual specificity mitogen-activated protein kinase kinase 1, sequence (Q02750 whole entry): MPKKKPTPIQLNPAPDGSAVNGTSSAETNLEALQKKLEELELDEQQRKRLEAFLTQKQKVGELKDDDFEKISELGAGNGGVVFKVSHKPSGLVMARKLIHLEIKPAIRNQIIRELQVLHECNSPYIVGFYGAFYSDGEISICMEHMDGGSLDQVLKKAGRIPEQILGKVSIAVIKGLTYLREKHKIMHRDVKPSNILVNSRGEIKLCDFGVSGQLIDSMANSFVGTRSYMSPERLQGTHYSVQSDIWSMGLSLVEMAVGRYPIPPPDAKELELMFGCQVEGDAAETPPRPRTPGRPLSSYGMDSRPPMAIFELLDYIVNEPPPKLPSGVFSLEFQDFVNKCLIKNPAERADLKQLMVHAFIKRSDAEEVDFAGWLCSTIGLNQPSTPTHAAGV
Tyrosine-protein kinase CSK, sequence (P41240 whole entry): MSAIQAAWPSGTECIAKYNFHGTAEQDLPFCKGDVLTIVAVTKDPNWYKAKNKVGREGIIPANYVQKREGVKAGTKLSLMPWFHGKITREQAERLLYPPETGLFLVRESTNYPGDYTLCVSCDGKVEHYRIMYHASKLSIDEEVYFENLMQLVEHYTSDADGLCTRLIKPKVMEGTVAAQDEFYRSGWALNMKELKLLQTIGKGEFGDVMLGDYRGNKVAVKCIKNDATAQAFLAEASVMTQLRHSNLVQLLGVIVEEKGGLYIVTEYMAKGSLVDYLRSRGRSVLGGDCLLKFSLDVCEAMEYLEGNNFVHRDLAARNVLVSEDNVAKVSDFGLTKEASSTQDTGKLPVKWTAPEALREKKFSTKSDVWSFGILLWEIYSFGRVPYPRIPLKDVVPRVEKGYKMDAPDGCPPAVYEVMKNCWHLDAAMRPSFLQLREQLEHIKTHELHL

With `Cc1ccccc1C(=O)c1[nH]c(-c2ccc(Oc3ccccc3)cc2)c(C(N)=O)c1N`, in assay [1], the half-maximal inhibitory concentration (IC50) was 180 nM. Further, the C50 in assay [2] came out at 2.7 nM.
On the same counts, the results for `NC(=O)c1c(-c2ccc(Oc3ccccc3)cc2)[nH]c(C(=O)c2ccccc2Br)c1N` are 150 nM and 2.5 nM.
Take `NC(=O)c1c(-c2ccc(Oc3ccccc3)cc2)[nH]c(C(=O)c2cc(Cl)cc(Cl)c2)c1N`: the C50 in assay [2] was found to be 38 nM.
With `Cc1cccc(C(=O)c2[nH]c(-c3ccc(Oc4ccccc4)cc3)c(C(N)=O)c2N)c1`, the IC50 in assay [1] is given as 420 nM. In [2], the C50 stood at 4 nM.
In the case of `Cc1cccc(C(=O)c2[nH]c(-c3ccc(Oc4ccccc4)cc3)c(C(N)=O)c2N)c1C`, the IC50 in [1] turned out to be 110 nM. Also, the C50 in [2] is 2.6 nM.
Regarding `NC(=O)c1c(-c2ccc(Oc3ccccc3)cc2)[nH]c(C(=O)c2ccc(Cl)cc2Cl)c1N`, the C50 in [2] was 2.3 nM.
Same read-out and setting: with `NC(=O)c1c(-c2ccc(Oc3ccccc3)cc2)[nH]c(C(=O)c2ccccc2F)c1N` the figure was 1.5 nM.
For the compound `NC(=O)c1c(-c2ccc(Oc3ccccc3)cc2)[nH]c(C(=O)c2ccc(F)cc2)c1N`, in [2], the C50 was 10 nM.
On to `COc1ccccc1C(=O)c1[nH]c(-c2ccc(Oc3ccccc3)cc2)c(C(N)=O)c1N`, for which the C50 in assay [2] stood at 9.4 nM.
With `NC(=O)c1c(-c2ccc(Oc3ccccc3)cc2)[nH]c(C(=O)c2c(F)cccc2F)c1N`, the IC50 in [3] is > 10000 nM; in [4], > 10000 nM; in [5], 4.5 nM; in assay [1], 31 nM; in assay [6], 23 nM; in assay [8] it was > 10000 nM. The 50% inhibitory concentration (IC50) in assay [9], in assay [10], in assay [11], in assay [12] and in assay [14] was > 10000 nM throughout. Moreover, the Ratio IC50 in assay [7] is > 3; in assay [13], > 17. Besides, the C50 in [2] is 1.3 nM.
As for `NC(=O)c1c(-c2ccc(Oc3ccccc3)cc2)[nH]c(C(=O)c2ccccc2)c1N`, the C50 in assay [2] came to 11 nM.
Consider `NC(=O)c1c(-c2ccc(Oc3ccccc3)cc2)[nH]c(C(=O)c2ccccc2Cl)c1N`, for which the IC50 in [1] was determined as 69 nM. Besides, in assay [2], the C50 is 1.8 nM.
For the compound `NC(=O)c1c(-c2ccc(NCc3c(Cl)cccc3Cl)cc2)[nH]c(C(=O)c2c(F)cccc2F)c1N`, the IC50 in [1] came to 31 nM. Besides, the C50 in assay [2] turned out to be 0.92 nM.
For `NC(=O)c1c(-c2ccc(NCc3cc(Cl)ccc3Cl)cc2)[nH]c(C(=O)c2c(F)cccc2F)c1N`, the C50 in assay [2] was 93 nM.
In the case of `Cc1ccc(C(=O)c2[nH]c(-c3ccc(Oc4ccccc4)cc3)c(C(N)=O)c2N)cc1`, the IC50 in assay [1] is reported as 180 nM. Besides, the C50 in [2] amounted to 2.8 nM.
Regarding `NC(=O)c1c(-c2ccc(OCc3c(Cl)cccc3Cl)cc2)[nH]c(C(=O)c2c(F)cccc2F)c1N`, the IC50 in assay [1] is >1000 nM. For the same compound, the C50 in assay [2] is > 100 nM.
Consider `NC(=O)c1c(-c2ccc(Oc3ccccc3)cc2)[nH]c(C(=O)c2cccc(Br)c2)c1N`, for which the C50 in assay [2] was 6.2 nM.
Take `CN(Cc1c(Cl)cccc1Cl)c1ccc(-c2[nH]c(C(=O)c3c(F)cccc3F)c(N)c2C(N)=O)cc1`: the IC50 in assay [1] is >1000 nM. Besides, the C50 in [2] came out at 92 nM.
`Cc1cc(C)cc(C(=O)c2[nH]c(-c3ccc(Oc4ccccc4)cc3)c(C(N)=O)c2N)c1`: the C50 in assay [2] was 13 nM.
In the case of `NC(=O)c1c(-c2ccc(Oc3ccccc3)cc2)[nH]c(C(=O)c2ccccc2C(F)(F)F)c1N`, the IC50 in [1] was determined as 68 nM. In addition, the C50 in assay [2] stood at 3.5 nM.
The corresponding values for `Cc1cccc(Cl)c1CNc1ccc(-c2[nH]c(C(=O)c3c(F)cccc3F)c(N)c2C(N)=O)cc1` are 56 nM and 3.6 nM.
On to `NC(=O)c1c(-c2ccc(Oc3ncccn3)cc2)[nH]c(C(=O)c2c(F)cccc2F)c1N`, for which the C50 in assay [2] was > 100 nM.
In the case of `Cc1ccc(C)c(C(=O)c2[nH]c(-c3ccc(Oc4ccccc4)cc3)c(C(N)=O)c2N)c1`, in assay [2], the C50 was found to be 10 nM.
`NC(=O)c1c(-c2ccc(OCc3ccccc3)cc2)[nH]c(C(=O)c2c(F)cccc2F)c1N`: the IC50 in [1] was >1000 nM. The C50 in [2] was 6.1 nM.
In the case of `NC(=O)c1c(-c2ccc(NC(=O)c3ccccc3)cc2)[nH]c(C(=O)c2c(F)cccc2F)c1N`, in [2], the C50 was > 100 nM.
Turning to `NC(=O)c1c(-c2ccc(Oc3ccccc3)cc2)[nH]c(C(=O)c2ccc(Oc3ccccc3)cc2)c1N`, the C50 in assay [2] amounted to 49 nM.
Consider `COc1ccc(-c2[nH]c(C(=O)c3c(F)cccc3F)c(N)c2C(N)=O)cc1`, for which the C50 in [2] was > 100 nM.
As to `NC(=O)c1c(-c2ccc(Oc3ccccc3)cc2)[nH]c(C(=O)c2c(F)cc(F)cc2F)c1N`, the IC50 in assay [1] was 62 nM. The C50 in assay [2] turned out to be 1.8 nM.
On to `NC(=O)c1c(-c2ccc(Oc3ccccc3)cc2)[nH]c(C(=O)c2ccc(Cl)cc2)c1N`, for which the C50 in assay [2] turned out to be 7 nM.
On the same count and under the same terms, with `NC(=O)c1c(-c2ccc(NCc3ccccc3)cc2)[nH]c(C(=O)c2c(F)cccc2F)c1N` the figure was 6.4 nM.
Turning to `NC(=O)c1c(-c2ccc(Oc3ccccc3)cc2)[nH]c(C(=O)c2cccc(F)c2)c1N`, the C50 in [2] came out at 5 nM.
On the same count and under the same terms, with `Cc1ccc(C(=O)c2[nH]c(-c3ccc(Oc4ccccc4)cc3)c(C(N)=O)c2N)c(C)c1` the figure was 1.8 nM.
Turning to `NC(=O)c1c(-c2ccc(Oc3ccccc3)cc2)[nH]c(C(=O)c2cccc(Cl)c2)c1N`, in [2], the C50 turned out to be 6.3 nM.
In the case of `NC(=O)c1c(-c2ccc(NCC3CCCCC3)cc2)[nH]c(C(=O)c2c(F)cccc2F)c1N`, the C50 in [2] worked out at 74 nM.
Still for that read-out and setting: with `NC(=O)c1c(-c2ccc(Oc3ccccc3)cc2)[nH]c(C(=O)c2cc(Cl)ccc2Cl)c1N` the figure was 19 nM.
Regarding `NC(=O)c1c(-c2ccc(Oc3ccccc3)cc2)[nH]c(C(=O)c2cccc(Cl)c2Cl)c1N`, in assay [1], the IC50 is reported as 45 nM. Besides, in assay [2], the C50 amounted to 1.2 nM.
Consider `NC(=O)c1c(-c2ccc(N)cc2)[nH]c(C(=O)c2c(F)cccc2F)c1N`, for which the IC50 in assay [1] is given as >1000 nM. Moreover, in assay [2], the C50 is > 100 nM.
Regarding `NC(=O)c1c(-c2ccc(Oc3ccccc3)cc2)[nH]c(C(=O)c2ccc(Br)cc2)c1N`, the C50 in assay [2] turned out to be 5.9 nM.

Broadly, the IC50 is the concentration at which inhibition is half-maximal.
